From ChEMBL document CHEMBL1134407, “Novel seco cyclopropa[c]pyrrolo[3,2-e]indole bisalkylators bearing a 3,3'-arylenebisacryloyl group as a linker” (J Med Chem, 2001)
Values after ≈ are worked out from the molar mass of the structure shown. Each block holds one compound with its values, some of them ahead of it.

How the values were obtained:
[1] = system: HeLa; test: Inhibitory activity against HeLaS3 human uterine cervix carcinoma cells; format: functional, cell-based
Method in brief: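 HeLaS3 human uterine cervix carcinoma cells were exposed to the drug. The value is the drug concentration that inhibits cell growth by 50%.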

[2] = organism: Mus musculus; test: Percentage tumor growth inhibition as compared with the untreated group; format: functional; design: concentration or dose not given beside the values
[3] = organism: Mus musculus; test: Percentage change in body weight; format: functional
[4] = organism: Mus musculus; test: Ratio between maximum dose within 10% body weight loss to tumor growth inhibition; format: functional
[5] = system: Homo sapiens; test: Antitumor activity against human colon CX-1 tumor Xenografts in Athymic mice at a dose of 9180 micro g/kg; format: functional
Method in brief: (§1)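 Athymic mice carried implanted human colon CX-1 tumor xenografts. Each line gives the dose in μg/kg. Read-out is percentage tumor growth inhibition relative to the untreated group.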

[6] = Cytotoxicity against human cancer cell lines SBC-3 /ADR of lung (adriamycin resistant); format: functional, cell-based
[7] = system: SBC-3; test: Cytotoxicity against human cancer cell lines SBC-3 of lung; format: functional, cell-based
[8] = system: A2780; test: Cytotoxicity against human cancer cell lines A2780 (ovarian); format: functional, cell-based
[9] = system: DLD-1; test: Cytotoxicity against human cancer cell lines DLD-1 of colon.; format: functional, cell-based
[10] = system: ZR-75-1; test: Cytotoxicity against human cancer cell lines ZR-75-1 of breast.; format: functional, cell-based
[11] = system: KATO III stomach cancer cell line; test: Cytotoxicity against human cancer cell lines KATO III (gastric); format: functional, cell-based
[12] = system: Homo sapiens; test: Antitumor activity against human colon CX-1 tumor Xenografts in Athymic mice at a dose of 3.91 micro g/kg; format: functional; method in brief: as §1
[13] = system: PC-3; test: Cytotoxicity against human cancer cell lines PC-3 of lung; format: functional, cell-based
[14] = system: Homo sapiens; test: Antitumor activity against human colon CX-1 tumor Xenografts in Athymic mice at a dose of 7.81 micro g/kg; format: functional
Method in brief: (§2)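 Athymic mice bearing human colon CX-1 tumour xenografts. Dose given in µg/kg. Read-out is percent tumour growth inhibition (TGI) relative to the untreated group.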

[15] = system: Homo sapiens; test: Antitumor activity against human colon CX-1 tumor Xenografts in Athymic mice at a dose of 15.6 micro g/kg; format: functional; method in brief: as §2
[16] = Homo sapiens, HeLa, read-out: IC50

IC50 [1, 16]: > 100 ng/mL
SMILES: COC(=O)c1c(C(F)(F)F)[nH]c2c(O)cc3c(c12)[C@H](CCl)CN3C(=O)/C=C/c1cccc(-c2ccc(-c3cccc(/C=C/C(=O)N4C[C@@H](CCl)c5c4cc(O)c4[nH]c(C(F)(F)F)c(C(=O)OC)c54)c3)cc2)c1

SMILES: COC(=O)c1c(C(F)(F)F)[nH]c2c(O)cc3c(c12)[C@H](CCl)CN3C(=O)/C=C/c1ccc(/C=C/C(=O)N2C[C@@H](CCl)c3c2cc(O)c2[nH]c(C(F)(F)F)c(C(=O)OC)c32)c2c1OCO2
Inhibition [2]: 90%
Body weight change [3]: -2%
Ratio [4]: 13.3
IC50 [1, 16]: 0.00595 ng/mL (≈ 0.00644 nM)

IC50 [1, 16]: 87.6 ng/mL (≈ 99.6 nM)
SMILES: COC(=O)c1c(C(F)(F)F)[nH]c2c(O)cc3c(c12)[C@H](CCl)CN3C(=O)/C=C/c1ccccc1/C=C/C(=O)N1C[C@@H](CCl)c2c1cc(O)c1[nH]c(C(F)(F)F)c(C(=O)OC)c21
Inhibition [2]: 70%
Body weight change [3]: -6%

SMILES: CO[C@@]12[C@H](COC(N)=O)C3=C(C(=O)C(C)=C(N)C3=O)N1C[C@@H]1N[C@@H]12 [MITOMYCIN]
Inhibition [5]: 65%

IC50 [1, 16]: 0.141 ng/mL (≈ 0.148 nM)
SMILES: COC(=O)c1c(C(F)(F)F)[nH]c2c(O)cc3c(c12)[C@H](CCl)CN3C(=O)/C=C/c1ccc(-c2ccc(/C=C/C(=O)N3C[C@@H](CCl)c4c3cc(O)c3[nH]c(C(F)(F)F)c(C(=O)OC)c43)cc2)cc1
Inhibition [2]: 83%
Body weight change [3]: 4%
Ratio [4]: 3.7

SMILES: CCc1c(/C=C/C(=O)N2C[C@@H](CCl)c3c2cc(O)c2[nH]c(C(F)(F)F)c(C(=O)OC)c32)ccc(/C=C/C(=O)N2C[C@@H](CCl)c3c2cc(O)c2[nH]c(C(F)(F)F)c(C(=O)OC)c32)c1CC
IC50 ([1]; hela): 0.00138 ng/mL (≈ 0.00147 nM)

IC50 [1, 16]: 54.6 ng/mL (≈ 62.1 nM)
SMILES: COC(=O)c1c(C(F)(F)F)[nH]c2c(O)cc3c(c12)[C@H](CCl)CN3C(=O)/C=C/c1cccc(/C=C/C(=O)N2C[C@@H](CCl)c3c2cc(O)c2[nH]c(C(F)(F)F)c(C(=O)OC)c32)c1
Inhibition [2]: 91%
Body weight change [3]: -5%

SMILES: COC(=O)c1c(C(F)(F)F)[nH]c2c(O)cc3c(c12)[C@H](CCl)CN3C(=O)/C=C/c1ccc(/C=C/C(=O)N2C[C@@H](CCl)c3c2cc(O)c2[nH]c(C(F)(F)F)c(C(=O)OC)c32)c2c(OC)ccc(OC)c12
IC50 [1, 16]: 0.00934 ng/mL (≈ 0.00944 nM)

IC50 [1, 16]: 1.51 ng/mL (≈ 1.54 nM)
SMILES: COC(=O)c1c(C(F)(F)F)[nH]c2c(O)cc3c(c12)[C@H](CCl)CN3C(=O)/C=C/c1c2ccccc2c(/C=C/C(=O)N2C[C@@H](CCl)c3c2cc(O)c2[nH]c(C(F)(F)F)c(C(=O)OC)c32)c2ccccc12
Inhibition [2]: 75%
Body weight change [3]: -18%

SMILES: COC(=O)c1c(C(F)(F)F)[nH]c2c(O)cc3c(c12)[C@H](CCl)CN3C(=O)/C=C/c1ccc(/C=C/C(=O)N2C[C@@H](CCl)c3c2cc(O)c2[nH]c(C(F)(F)F)c(C(=O)OC)c32)c2c1OCCO2
Inhibition [2]: 91%
Body weight change [3]: 3%
Ratio [4]: 9
IC50 ([1]; hela): 0.00276 ng/mL (≈ 0.00294 nM)

IC50 ([1]; hela): 0.0049 ng/mL (≈ 0.00499 nM)
SMILES: COC(=O)c1c(C(F)(F)F)[nH]c2c(O)cc3c(c12)[C@H](CCl)CN3C(=O)c1cc2cc(-c3ccc4[nH]c(C(=O)N5C[C@@H](CCl)c6c5cc(O)c5[nH]c(C(F)(F)F)c(C(=O)OC)c65)cc4c3)ccc2[nH]1
Inhibition [2]: 84%
Body weight change [3]: 1%
Ratio [4]: 3.3

SMILES: COc1cccc2c1C(=O)c1c(O)c3c(c(O)c1C2=O)C[C@@](O)(C(=O)CO)C[C@@H]3O[C@H]1C[C@H](N)[C@H](O)[C@H](C)O1 [DOXORUBICIN]
IC50 [6]: 129 ng/mL (≈ 237 nM)
IC50 ([7]; Homo sapiens, SBC-3, read-out: IC50): 11.2 ng/mL (≈ 20.6 nM)
IC50 ([8]; Homo sapiens, A2780, read-out: IC50): 12.1 ng/mL (≈ 22.3 nM)
IC50 [9]: 136 ng/mL (≈ 250 nM)
IC50 ([10]; Homo sapiens, ZR-75-1, read-out: IC50): 6.39 ng/mL (≈ 11.8 nM)
IC50 [11]: 905 ng/mL (≈ 1670 nM)

SMILES: COC(=O)c1c(C(F)(F)F)[nH]c2c(O)cc3c(c12)[C@H](CCl)CN3C(=O)/C=C/c1ccc(/C=C/C(=O)N2C[C@@H](CCl)c3c2cc(O)c2[nH]c(C(F)(F)F)c(C(=O)OC)c32)cc1
IC50 [6]: 0.00349 ng/mL (≈ 0.00397 nM)
Inhibition [2]: 89%
IC50 ([7]; sbc-3): 0.00122 ng/mL (≈ 0.00139 nM)
IC50 ([8]; a2780): 0.000397 ng/mL (≈ 0.000451 nM)
Body weight change [3]: -5%
IC50 [9]: 0.0149 ng/mL (≈ 0.0169 nM)
Ratio [4]: 30.7
IC50 ([10]; zr-75-1): 0.00463 ng/mL (≈ 0.00526 nM)
Inhibition [12]: 77%
IC50 [11]: 0.816 ng/mL (≈ 0.928 nM)
IC50 [13]: 0.148 ng/mL (≈ 0.168 nM)
IC50 ([1]; hela): 0.00274 ng/mL (≈ 0.00312 nM)
Inhibition [14]: 83%

SMILES: COC(=O)c1c(C(F)(F)F)[nH]c2c(O)cc3c(c12)[C@H](CCl)CN3C(=O)/C=C/c1ccc(/C=C/C(=O)N2C[C@@H](CCl)c3c2cc(O)c2[nH]c(C(F)(F)F)c(C(=O)OC)c32)c(OC)c1OC
Inhibition [2]: 89%
Body weight change [3]: -1%
Ratio [4]: 4.6
IC50 ([1]; hela): 0.00158 ng/mL (≈ 0.00168 nM)

IC50 [1, 16]: 48.3 ng/mL (≈ 46.8 nM)
SMILES: COC(=O)c1c(C(F)(F)F)[nH]c2c(O)cc3c(c12)[C@H](CCl)CN3C(=O)/C=C/c1ccc(-c2ccc(-c3ccc(/C=C/C(=O)N4C[C@@H](CCl)c5c4cc(O)c4[nH]c(C(F)(F)F)c(C(=O)OC)c54)cc3)cc2)cc1
Inhibition [2]: 84%
Body weight change [3]: -11%

IC50 [1, 16]: 9.71 ng/mL (≈ 10.3 nM)
SMILES: COC(=O)c1c(C(F)(F)F)[nH]c2c(O)cc3c(c12)[C@H](CCl)CN3C(=O)/C=C/c1cc(OC)c(/C=C/C(=O)N2C[C@@H](CCl)c3c2cc(O)c2[nH]c(C(F)(F)F)c(C(=O)OC)c32)cc1OC
Inhibition [2]: 81%
Body weight change [3]: 3%
Ratio [4]: >6.5

SMILES: Cc1c[nH]c2c(O)cc3c(c12)[C@H](CCl)CN3C(=O)c1cc2cc(NC(=O)Nc3ccc4[nH]c(C(=O)N5C[C@@H](CCl)c6c5cc(O)c5[nH]cc(C)c65)cc4c3)ccc2[nH]1 [BIZELESIN]
Inhibition [2]: 90%
Body weight change [3]: -3%
Ratio [4]: 8.4
Inhibition [15]: 56%
Inhibition [14]: 53%

SMILES: COC(=O)c1c(C(F)(F)F)[nH]c2c(O)cc3c(c12)[C@H](CCl)CN3C(=O)/C=C/c1ccc(/C=C/C(=O)N2C[C@@H](CCl)c3c2cc(O)c2[nH]c(C(F)(F)F)c(C(=O)OC)c32)c2ccccc12
Inhibition [2]: 85%
Body weight change [3]: 3%
Ratio [4]: 7.4
IC50 [1, 16]: 0.011 ng/mL (≈ 0.0118 nM)

IC50 [1, 16]: 0.523 ng/mL (≈ 0.518 nM)
SMILES: COC(=O)c1c(C(F)(F)F)[nH]c2c(O)cc3c(c12)[C@H](CCl)CN3C(=O)/C=C/c1ccc(/C=C/C(=O)N2C[C@@H](CCl)c3c2cc(O)c2[nH]c(C(F)(F)F)c(C(=O)OC)c32)c2c1C(=O)c1ccccc1C2=O
Inhibition [2]: 84%
Body weight change [3]: -4%
Ratio [4]: 6.6

SMILES: COC(=O)c1c(C(F)(F)F)[nH]c2c(O)cc3c(c12)[C@H](CCl)CN3C(=O)/C=C/c1ccc(-c2ccc(/C=C/C(=O)N3C[C@@H](CCl)c4c3cc(O)c3[nH]c(C(F)(F)F)c(C(=O)OC)c43)cn2)nc1
Inhibition [2]: 88%
Body weight change [3]: 4%
Ratio [4]: 3.6
IC50 [1, 16]: 0.0198 ng/mL (≈ 0.0207 nM)

IC50 [1, 16]: 3.25 ng/mL (≈ 3.32 nM)
SMILES: COC(=O)c1c(C(F)(F)F)[nH]c2c(O)cc3c(c12)[C@H](CCl)CN3C(=O)/C=C/c1ccc(/C=C/C(=O)N2C[C@@H](CCl)c3c2cc(O)c2[nH]c(C(F)(F)F)c(C(=O)OC)c32)c2cc3ccccc3cc12
Inhibition [2]: 82%
Body weight change [3]: -6%
Ratio [4]: 3.5
